Test results as given in ChEMBL document CHEMBL4020761, “Exploration of pyrrole derivatives to find an effective potassium-competitive acid blocker with moderately long-lasting suppression of gastric acid secretion” (Bioorg Med Chem, 2017).
Activity calls are given as the source filed them. No cut-off for these calls is given here.

Experiments:
[1] = Drug uptake in Sprague-Dawley rat stomach at 0.2 mg/kg, iv administered as cassette dose after 1 hr by LC-MS/MS analysis; assay type: ADME, organism-based; conditions: read-out: Drug uptake
Method in brief: (§1)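 Fasted male Sprague-Dawley rats given compounds iv by cassette dosing at 0.2 mg/kg (as free base). Plasma and stomach sampled at 10 min, 1, 4 and 24 h. Plasma and 20% stomach homogenate in saline deproteinized with acetonitrile containing internal standard, then LC/MS/MS. AUC calculated for plasma and stomach. Values are averages of three rats.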

[2] = Plasma concentration in Sprague-Dawley rat at 0.2 mg/kg, iv administered as cassette dose after 4 hrs by LC-MS/MS analysis; assay type: ADME, organism-based; method in brief: as §1
[3] = Drug uptake in Sprague-Dawley rat stomach at 0.2 mg/kg, iv administered as cassette dose after 4 hrs by LC-MS/MS analysis; assay type: ADME, organism-based; conditions: read-out: Drug uptake; method in brief: as §1
[4] = Lipophilicity, log D of the compound at pH 7.4 by HPLC analysis; assay type: physicochemical; conditions: buffer
Method in brief: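 At pH 7.4, log D derived from HPLC retention time relative to standard compounds.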

[5] = Cytotoxicity against human HepG2 cells assessed as cellular ATP level at 100 uM after 1 day by ATPLite assay relative to control; assay type: cell-based; conditions: read-out: Activity
[6] = Plasma concentration in Sprague-Dawley rat at 0.2 mg/kg, iv administered as cassette dose after 10 mins by LC-MS/MS analysis; assay type: ADME, organism-based; method in brief: as §1
hERG (KCNH2) = hERG (KCNH2) (Homo sapiens, UniProt Q12809); assay: Inhibition of human ERG expressed in HEK cells at 10 uM at -75 mV holding potential by Whole-cell voltage clamp assay relative to control; assay type: cell-based; conditions: HEK cells expressing human ERG
Sequence of hERG (KCNH2) (Q12809 whole entry): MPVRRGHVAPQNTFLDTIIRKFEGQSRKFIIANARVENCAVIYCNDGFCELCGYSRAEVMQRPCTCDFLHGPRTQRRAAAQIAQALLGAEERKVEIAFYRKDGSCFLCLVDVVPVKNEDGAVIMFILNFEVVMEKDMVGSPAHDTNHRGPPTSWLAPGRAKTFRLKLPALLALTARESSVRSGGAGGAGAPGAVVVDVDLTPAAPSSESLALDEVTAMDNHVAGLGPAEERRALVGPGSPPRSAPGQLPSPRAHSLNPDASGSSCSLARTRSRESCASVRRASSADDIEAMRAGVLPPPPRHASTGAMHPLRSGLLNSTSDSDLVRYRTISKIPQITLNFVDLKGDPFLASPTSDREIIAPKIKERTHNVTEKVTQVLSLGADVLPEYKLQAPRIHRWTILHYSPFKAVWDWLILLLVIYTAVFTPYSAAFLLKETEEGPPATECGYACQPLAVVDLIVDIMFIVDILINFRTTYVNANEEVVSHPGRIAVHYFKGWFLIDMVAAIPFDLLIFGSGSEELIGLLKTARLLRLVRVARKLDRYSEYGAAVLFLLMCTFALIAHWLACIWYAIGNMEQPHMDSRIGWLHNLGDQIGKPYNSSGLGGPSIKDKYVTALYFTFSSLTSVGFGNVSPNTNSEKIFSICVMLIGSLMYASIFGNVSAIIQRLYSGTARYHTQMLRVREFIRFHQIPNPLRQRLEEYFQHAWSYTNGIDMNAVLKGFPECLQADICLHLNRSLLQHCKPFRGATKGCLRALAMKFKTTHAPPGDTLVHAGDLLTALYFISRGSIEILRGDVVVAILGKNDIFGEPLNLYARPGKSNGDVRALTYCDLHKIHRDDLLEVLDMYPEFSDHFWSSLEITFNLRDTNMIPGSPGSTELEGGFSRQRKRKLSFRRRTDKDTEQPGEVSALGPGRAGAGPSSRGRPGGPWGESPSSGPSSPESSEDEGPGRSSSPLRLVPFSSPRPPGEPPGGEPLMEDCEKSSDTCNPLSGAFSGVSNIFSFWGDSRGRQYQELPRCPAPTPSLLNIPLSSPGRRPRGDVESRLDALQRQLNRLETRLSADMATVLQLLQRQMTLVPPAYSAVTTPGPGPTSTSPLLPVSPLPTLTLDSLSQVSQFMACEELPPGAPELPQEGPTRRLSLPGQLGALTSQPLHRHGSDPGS

[7] = Plasma concentration in Sprague-Dawley rat at 0.2 mg/kg, iv administered as cassette dose after 1 hr by LC-MS/MS analysis; assay type: ADME, organism-based; method in brief: as §1
[8] = AUC in Sprague-Dawley rat plasma at 0.2 mg/kg, iv administered as cassette dose by LC-MS/MS analysis; assay type: ADME, organism-based; method in brief: as §1
[9] = Inhibition of H+/K+-ATPase in porcine stomach gastric mucosal microsomes assessed as reduction in inorganic phosphate production using ATP as substrate preincubated for 30 mins followed by ATP addition in presence of KCl at pH 6.5 by malachite green reagent based colorimetric assay; set-up: species or system Sus scrofa
CYP3A4 = CYP3A4 (Homo sapiens, UniProt P08684); assay: Inhibition of CYP3A4 (unknown origin) expressed in insect cells at 10 uM using testosterone as substrate after 15 mins by HPLC analysis relative to control; assay type: ADME; conditions: recombinant CYP3A4 expressed in insect cells, probe testosterone
Sequence of CYP3A4 (P08684 whole entry): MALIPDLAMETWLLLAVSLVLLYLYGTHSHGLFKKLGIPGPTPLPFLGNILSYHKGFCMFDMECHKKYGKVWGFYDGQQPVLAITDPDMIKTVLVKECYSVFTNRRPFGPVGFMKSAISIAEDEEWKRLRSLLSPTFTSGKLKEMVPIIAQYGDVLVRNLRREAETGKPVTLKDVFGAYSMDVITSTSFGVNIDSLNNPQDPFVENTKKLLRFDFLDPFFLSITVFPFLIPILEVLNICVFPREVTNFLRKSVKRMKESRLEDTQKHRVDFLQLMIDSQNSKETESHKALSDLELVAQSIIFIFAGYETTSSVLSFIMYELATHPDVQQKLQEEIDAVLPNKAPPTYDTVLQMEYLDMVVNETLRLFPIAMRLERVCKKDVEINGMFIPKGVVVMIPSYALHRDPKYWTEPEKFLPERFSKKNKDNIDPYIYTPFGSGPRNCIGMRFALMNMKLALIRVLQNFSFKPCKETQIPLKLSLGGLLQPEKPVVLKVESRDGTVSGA
Method in brief: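 Testosterone substrate at 100 μmol/L with 10 nmol/L insect-cell-expressed CYP3A4 and 10 μmol/L test compound, incubated 15 min at 37 °C. 6β-hydroxytestosterone quantified by HPLC with UV detection.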

[10] = Drug uptake in Sprague-Dawley rat stomach at 0.2 mg/kg, iv administered as cassette dose after 10 mins by LC-MS/MS analysis; assay type: ADME, organism-based; conditions: read-out: Drug uptake; method in brief: as §1
Rattus norvegicus [11] = assay: Inhibition of histamine-induced acid secretion in Jcl:Sprague-Dawley rat gastric at 1 mg/kg, iv pretreated for 3 mins after pylorus ligation followed by histamine.2HCl treatment measured after 3 hrs by titration method relative to control; assay type: functional
Method in brief: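 Anesthetized rats dosed iv at 1 mg/kg. Total acid output over 3 h after histamine injection compared with vehicle-treated rats.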

Stomach = assay: AUC in Sprague-Dawley rat stomach at 0.2 mg/kg, iv administered as cassette dose by LC-MS/MS analysis; assay type: ADME, organism-based; conditions: in vivo; method in brief: as §1
[12] = Drug uptake in Sprague-Dawley rat stomach at 0.2 mg/kg, iv administered as cassette dose after 24 hrs by LC-MS/MS analysis; assay type: ADME, organism-based; conditions: read-out: Drug uptake; method in brief: as §1
Rattus norvegicus [13] = assay: Inhibition of histamine-induced acid secretion in Jcl:Sprague-Dawley rat assessed as pH of gastric perfusate at 1 mg/kg, iv pretreated for 3 mins after pylorus ligation followed by histamine.2HCl treatment measured after 3 hrs by glass electrode method (reference value: 2); assay type: functional
Rattus norvegicus [14] = assay: Inhibition of histamine-induced acid secretion in Jcl:Sprague-Dawley rat assessed as increase in pH of gastric perfusate at 1 mg/kg, iv pretreated for 3 mins after pylorus ligation followed by histamine.2HCl treatment measured after 180 to 300 mins by glass electrode method; assay type: functional, organism-based
Canis familiaris [15] = assay: Inhibition of histamine-induced acid secretion in dog heidenhain pouch at 1 mg/kg, po treated 1 day after and 1 to 48 hrs before histamine.2HCl treatment measured 30 mins post histamine challenge by titration method; assay type: functional, organism-based; conditions: Canis lupus familiaris
[16] = Stability of the compound under acidic condition; assay type: physicochemical
[17] = Dissociation constant, pKa of the compound; assay type: physicochemical
Method in brief: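 pH-metric titration across pH 2–12 with an Ag/AgCl pH electrode.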

[18] = Inhibition of CYP450 (unknown origin); assay type: ADME; conditions: human
Canis familiaris [19] = assay: Inhibition of histamine-induced acid secretion in dog heidenhain pouch at 1 mg/kg, po treated 1 day after and 1 to 48 hrs before histamine.2HCl treatment measured up to 24 hrs post dose by titration method; assay type: functional, organism-based; conditions: Canis lupus familiaris
Method in brief: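 Heidenhain pouch dogs dosed orally at 1 mg/kg, with histamine-stimulated acid secretion followed over time, up to 24 h after dosing. Mean ± SE from three or four dogs.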

Rattus norvegicus [20] = assay: Inhibition of histamine-induced acid secretion in po dosed rat assessed as increase in pH of gastric perfusate pretreated for 1 hr followed by pylorus ligation and histamine.2HCl treatment measured after 3 hrs by glass electrode method; assay type: functional, organism-based
Rattus norvegicus [21] = assay: Inhibition of histamine-induced acid secretion in Jcl:Sprague-Dawley rat assessed as increase in pH of gastric perfusate at 1 mg/kg, iv pretreated for 3 mins after pylorus ligation followed by histamine.2HCl treatment measured after 3 hrs by glass electrode method; assay type: functional, organism-based

Row | concentration at 1 h [1] | concentration at 4 h [3] | logD [4] | concentration at 10 min [6] | concentration at 1 h [7] | AUC [8] | IC50 [9] | inhibition at 0.25 h, 10 µM (CYP3A4) | concentration at 10 min [10] | AUC (Stomach) | concentration at 24 h [12] | Structure (SMILES) | viability at 24 h, 100 µM [5] | inhibition at 10 µM (hERG (KCNH2)) | inhibition in vivo at 1 mg/kg (Rattus norvegicus [11]) | pH (Rattus norvegicus [13]) | inhibition (Rattus norvegicus [14]) | inhibition (Canis familiaris [15]) | further results
1 | 577 ng/g | 300 ng/g | 0.48 | 25.3 ng/mL | 8 ng/mL | 32 ng·h/mL | 210 nM | 30.1% | 507 ng/g | 4806 ng·h/g |  | CNCc1cn(S(=O)(=O)c2cccnc2C)c(-c2cccnc2F)c1F | 97.4% | 14.8% | 92% |  |  |  | concentration at 4 h [2]: 0.3 ng/mL
2 | 809 ng/g | 337 ng/g | 0.44 | 36 ng/mL | 7.9 ng/mL | 33 ng·h/mL | 97 nM | 7.7% | 617 ng/g | 5757 ng·h/g | 2.1 ng/g | CNCc1cn(S(=O)(=O)c2ccccn2)c(-c2cccnc2F)c1F | 94.8% | 9% | 95% | 5 | inactive | Active | 
3 | 927 ng/g | 682 ng/g | 0.48 | 39.4 ng/mL | 8.1 ng/mL | 35 ng·h/mL | 73 nM | 4.3% | 947 ng/g | 10378 ng·h/g | 28.9 ng/g | CNCc1cn(S(=O)(=O)c2cc(C)ccn2)c(-c2cccnc2F)c1F | 85.5% | 45.1% | 92% | 6 | inactive | Active | Stability [16]: Stable; pKa [17]: 8.73; inhibition (INH) [18]: Not Active; inhibition (Canis familiaris [19]): Active; inhibition (Rattus norvegicus [20]): Dose-dependent effect
4 | 1120 ng/g | 1180 ng/g | 0.62 | 40.1 ng/mL | 10.8 ng/mL | 41 ng·h/mL | 180 nM | -1.2% | 672 ng/g | 18284 ng·h/g | 219 ng/g | CNCc1cn(S(=O)(=O)c2ccc(C)nc2)c(-c2cccnc2F)c1F | 76.7% | 24.8% | 97% |  | inactive |  | inhibition (Rattus norvegicus [21]): Active
